Values after ≈ are worked out from the molar mass of the structure shown. Active and inactive are the calls of the source. No cut-off for these calls is given here.

Data set [1] relates to Leishmania donovani. Kind of data set: Antileishmanial activity against Leishmania donovani MHOM/IN/Dd8 promastigote carrying firefly luciferase gene infected in mouse J774A1 cells assessed as relative luminescence unit at 40 ug/mL after 72 hrs. In kind it is functional. As to conditions: for inhibition at 40 µg/mL: MHOM/IN/Dd8, J774.A1, 72 h; for inhibition: J774.A1.
Data set [2] is described as follows: Cytotoxicity against mouse J774A1 cells after 72 hrs by MTT assay. In kind it is cell-based, J774.A1. The gist of the method: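 J774A.1 cells were grown in RPMI with 10% foetal calf serum and 40 µg/mL gentamycin. Exponentially growing cells (1 × 10^4/well) received compound dilutions, made from DMSO stock in complete medium, for 72 h at 37 °C in humidified CO2/air. MTT (5 mg/mL in PBS) was added for 2 h, supernatant removed and formazan dissolved in DMSO. A544 was read, and CC50 (50% viability reduction versus medium-only cells) was estimated by template.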
(Tetrazolium dyes change colour on reduction, which living cells bring about.)

The subject of data set [3] is Leishmania donovani. Kind of data set: Antileishmanial activity against Leishmania donovani (MHOM/IN/Dd8) amastigote infected in mouse J774 cells assessed as after 72 hrs by luminometry. The data set is classed as functional, organism-based. The following applies: for IC50: MHOM/IN/Dd8, J774, 72 h. In short, it runs like this: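 J774 macrophages were seeded at 1.5 × 10^4 cells/well in RPMI-1640 with 10% foetal calf serum at 37 °C under CO2. After 24 h, medium was replaced with medium containing luciferase-transfected stationary-phase promastigotes (2.25 × 10^5/well). Test material at 0.25–10 in complete medium was then added for 72 h at 37 °C. Wells were given PBS plus Steady-Glo and read by luminometer; inhibition was calculated against untreated infected controls.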

Data set [4] is described as follows: (§1) Selectivity index, ratio of CC50 for mouse J774A1 cells to IC50 for IC50 Leishmania donovani MHOM/IN/Dd8. In kind it is functional, J774.A1.
Data set [5] deals with J774.A1. Described as §1. The data set is classed as functional.
For data set [6], the system named is Leishmania donovani. Briefly: Antileishmanial activity against Leishmania donovani MHOM/IN/Dd8 promastigote carrying firefly luciferase gene infected in mouse J774A1 cells assessed as relative luminescence unit at 940 ug/mL after 72 hrs. In kind it is functional, organism-based. The following applies: J774.A1.
The test system of data set [7] is Leishmania donovani. Kind of data set: Antileishmanial activity against Leishmania donovani (MHOM/IN/Dd8) amastigote infected in mouse J774 cells assessed as after 72 hrs by luminometry at 40 ug/ml. The data set is classed as functional, organism-based.
Data set [8] deals with Leishmania donovani. Briefly: Antileishmanial activity against Leishmania donovani MHOM/IN/Dd8 promastigote carrying firefly luciferase gene infected in mouse J774A1 cells assessed as relative luminescence unit at 0.5 ug/mL after 72 hrs. The data set is classed as functional. As to conditions: MHOM/IN/Dd8, J774.A1, 72 h.

One may read the inhibition as the percentage by which the read-out fell short of the control. As for `Cn1c2ccccc2c2nnc(Sc3nc(N4CCOCC4)nc(N4CCOCC4)n3)nc21`, in data set [1], the inhibition at 40 µg/mL was 43.1%.
One may read the CC50 as the concentration at which the toxic effect on the cells reaches its halfway point. For orientation: MIC means the lowest concentration that inhibits growth of the organism. Broadly, the IC50 is the concentration that gives 50% inhibition. Turning to `CCCCNc1nc(C)cc(Sc2nnc3c4ccccc4n(C)c3n2)n1`, in data set [1], the inhibition at 40 µg/mL was 99.7%. Also, in data set [2], it took 88.4 µM to reach half-maximal cytotoxicity (CC50 at 72 h). The MIC in data set [3] (MHOM/IN/Dd8, 72 h) turned out to be 110 µM (≈ 41.8 µg/mL). Also, the 50% inhibitory concentration (IC50) in data set [3] came to 18.3 µM. The “Ratio CC50/IC50” value in data set [4] amounted to 4.82.
Taken in the same sequence, the figures for `Cc1cc(Sc2nnc3c4ccccc4n(C)c3n2)nc(NC(C)C)n1` were 99.2%, 109 µM, 93.8 µM (≈ 34.3 µg/mL), 29.6 µM and 3.66.
In the case of `Cc1cc(Sc2nnc3c4ccccc4n(C)c3n2)nc(N2CCN(C)CC2)n1`, in data set [1], the inhibition at 40 µg/mL is 99.9%. The compound further registered a cytotoxic concentration (CC50) at 72 h in data set [2] of 29.2 µM. The MIC in data set [3] (MHOM/IN/Dd8, 72 h) was 68.7 µM (≈ 27.9 µg/mL). Further, the IC50 in data set [3] stood at 57.8 µM. For the same compound, the “Ratio CC50/IC50” value in data set [4] came to 0.5.
For the compound `CN1CCN(c2nc(Sc3nnc4c5ccccc5n(C)c4n3)nc(N3CCN(C)CC3)n2)CC1`, the inhibition entry in data set [1] is “inactive”.
Regarding “D-Gluconic acid,2,4:2',4'-O-[oxybis-(oxidostibylidyne)]bis-,trisodium salt, nonahydrate”, the MIC in data set [3] amounted to 164 µM. The Ratio CC50/IC50 in data set [5] amounted to 5.53. The inhibition in data set [6] came to 40%.
For the compound `Cc1cc(Sc2nnc3c4ccccc4n(C)c3n2)nc(NCCN(C)C)n1`, in data set [7], the outcome was inactive. The inhibition at 40 µg/mL in data set [1] was 100%. Moreover, the “Ratio CC50/IC50” value in data set [5] was “inactive”.
As to `Cn1c2ccccc2c2nnc(Sc3nc(NCCN4CCOCC4)nc(NCCN4CCOCC4)n3)nc21`, the outcome in data set [7] was inactive. Besides, the inhibition at 40 µg/mL in data set [1] was 77.1%. For the same compound, the “Ratio CC50/IC50” value in data set [5] was “inactive”.
For the compound `Cc1cc(Sc2nnc3c4ccccc4n(C)c3n2)nc(NC(C)(C)C)n1`, the inhibition at 40 µg/mL in data set [1] came out at 66.7%.
Turning to `Cn1c2ccccc2c2nnc(Sc3nc(NC(C)(C)C)nc(NC(C)(C)C)n3)nc21`, in data set [7], the result was inactive. The inhibition at 40 µg/mL in data set [1] was determined as 97.4%. For the same compound, in data set [5], the “Ratio CC50/IC50” value is “inactive”.
In the case of `Cn1c2ccccc2c2nnc(Sc3nc(N4CCCCC4)nc(N4CCCCC4)n3)nc21`, the inhibition at 40 µg/mL in data set [1] came out at 75.6%. Moreover, the CC50 at 72 h in data set [2] worked out at 227 µM. In addition, in data set [3] (MHOM/IN/Dd8, 72 h), the MIC stood at 20.5 µM (≈ 9.48 µg/mL). In addition, the IC50 in data set [3] turned out to be 4.01 µM. Also, in data set [4], the “Ratio CC50/IC50” value is listed as 56.61.
With `Cc1cc(Sc2nnc3c4ccccc4n(C)c3n2)nc(NCCCN2CCOCC2)n1`, in data set [7], the outcome was inactive. Further, the inhibition at 40 µg/mL in data set [1] was 95.1%. Also, in data set [5], the “Ratio CC50/IC50” value is “inactive”.
For `Cc1cc(Sc2nnc3c4ccccc4n(C)c3n2)nc(N2CCCCC2)n1`, the inhibition at 40 µg/mL in data set [1] was found to be 99.3%. This compound displayed a CC50 at 72 h in data set [2] of 173 µM. Also, the MIC in data set [3] (MHOM/IN/Dd8, 72 h) came to 139 µM (≈ 54.3 µg/mL). Further, the half-inhibitory concentration (IC50) in data set [3] is 25.7 µM. Further, in data set [4], the “Ratio CC50/IC50” value was determined as 6.74.
Compound `N=C(N)c1ccc(OCCCCCOc2ccc(C(=N)N)cc2)cc1` [PENTAMIDINE] registered a CC50 at 72 h in data set [2] of 52.8 µM. Besides, in data set [3] (MHOM/IN/Dd8, 72 h), the MIC is > 169 µM. Further, in data set [3], the IC50 amounted to 20.4 µM. Moreover, in data set [8], the inhibition at 0.5 µg/mL was found to be 85%.
Regarding `CN(C)CCNc1nc(NCCN(C)C)nc(Sc2nnc3c4ccccc4n(C)c3n2)n1`, the inhibition at 40 µg/mL in data set [1] was 68.5%.
With `CCN(CC)CCNc1nc(C)cc(Sc2nnc3c4ccccc4n(C)c3n2)n1`, the outcome in data set [7] was inactive. Also, in data set [1], the inhibition at 40 µg/mL was determined as 99.9%. In data set [5], the “Ratio CC50/IC50” value is “inactive”.
As to `CCN1CCN(c2nc(C)cc(Sc3nnc4c5ccccc5n(C)c4n3)n2)CC1`, the inhibition at 40 µg/mL in data set [1] amounted to 100%. This compound also displayed a 50% cytotoxic concentration (CC50) at 72 h in data set [2] of 28.1 µM. Also, the MIC in data set [3] (MHOM/IN/Dd8, 72 h) was 90.8 µM (≈ 38.2 µg/mL). Further, the IC50 in data set [3] stood at 26.3 µM. The “Ratio CC50/IC50” value in data set [4] worked out at 1.06.
Take `Cn1c2ccccc2c2nnc(Sc3nc(NCCCN4CCOCC4)nc(NCCCN4CCOCC4)n3)nc21`: the inhibition entry in data set [1] was “inactive”.
For the compound `CC(C)Nc1nc(NC(C)C)nc(Sc2nnc3c4ccccc4n(C)c3n2)n1`, the inhibition at 40 µg/mL in data set [1] worked out at 99.3%. This compound also gave a CC50 at 72 h in data set [2] of 64.5 µM. Further, in data set [3] (MHOM/IN/Dd8, 72 h), the MIC was 90.5 µM (≈ 37.1 µg/mL). The IC50 in data set [3] is 17.4 µM. The “Ratio CC50/IC50” value in data set [4] was determined as 3.71.
For the compound `CCN(CC)CCNc1nc(NCCN(CC)CC)nc(Sc2nnc3c4ccccc4n(C)c3n2)n1`, in data set [1], the inhibition at 40 µg/mL turned out to be 49.3%.
In the case of `Cc1cc(Sc2nnc3c4ccccc4n(C)c3n2)nc(N2CCOCC2)n1`, the inhibition result in data set [1] is “inactive”.
As to `CCCCNc1nc(NCCCC)nc(Sc2nnc3c4ccccc4n(C)c3n2)n1`, the result in data set [7] was inactive. Further, in data set [1], the inhibition at 40 µg/mL amounted to 93.2%. In data set [2], this compound showed a CC50 at 72 h of 17.1 µM. For the same compound, the “Ratio CC50/IC50” value in data set [5] is “inactive”.
`Cc1cc(Sc2nnc3c4ccccc4n(C)c3n2)nc(NCCN2CCOCC2)n1`: the inhibition at 40 µg/mL in data set [1] was 51.1%.
As for `CCN1CCN(c2nc(Sc3nnc4c5ccccc5n(C)c4n3)nc(N3CCN(CC)CC3)n2)CC1`, the inhibition at 40 µg/mL in data set [1] was 100%. In data set [2], the CC50 at 72 h is 93.2 µM. In addition, the MIC in data set [3] (MHOM/IN/Dd8, 72 h) was 26.6 µM (≈ 13.8 µg/mL). Also, in data set [3], the IC50 is 15.5 µM. For the same compound, the “Ratio CC50/IC50” value in data set [4] was 6.

Source of the values: ChEMBL document CHEMBL1165910, “Synthesis and biological evaluation of new [1,2,4]triazino[5,6-b]indol-3-ylthio-1,3,5-triazines and [1,2,4]triazino[5,6-b]indol-3-ylthio-pyrimidines against Leishmania donovani” (Eur J Med Chem, 2010).
